# M1 antagonist – antagonists of rat M1 muscarinic receptor; CHO-M1 cells, Fluo-4 calcium, ACh EC80 antagonist mode; active compounds read low; P08482; hit rate 3.4% among 64,000; B-score at 10 µM;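 active means calcium fluorescence response, raw or row-and-column corrected B-score, differing from the plate sample mean either way at a set confidence level, mostly lower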
# D1 allo mod – allosterically modulates the human D1 dopamine receptor | B-score at 10 µM | HEK293 D1, CRE-luciferase, dopamine EC30 potentiation; actives deviate in either direction | hit rate 5.9% among 58,000 | AID 641 | P21728;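 active means luminescence count or its row- and column-corrected plate score outside the 99.7% band of the plate's sample wells, on either side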
# M1 ag – M1 muscarinic receptor agonism; CHO-M1 cells, Fluo-4 calcium fluorescence, agonist mode; active compounds read high; B-score at 10 µM; hit rate 3% among 64,000;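 active means fluorescence rise, raw or as B-score row- and column-corrected plate score, outside the 99.7% band of its plate's samples, either direction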
# BAP1 inh – inhibitors of human BAP1 deubiquitinase | Q92560 | recombinant BAP1, Ub-AMC hydrolysis fluorescence kinetic; active compounds read low | calls only at 20 µM | hit rate 0.48% among 72,000 | AID 436;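 active means activity remaining at or below 50% of control, provided the compound also passes the data quality filters; inactive means the rest, including low values that fail the filters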;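 further: 100% = DMSO wells rate and 0% = substrate alone blank rate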
# Target sequence (Q92560 whole entry, looked up): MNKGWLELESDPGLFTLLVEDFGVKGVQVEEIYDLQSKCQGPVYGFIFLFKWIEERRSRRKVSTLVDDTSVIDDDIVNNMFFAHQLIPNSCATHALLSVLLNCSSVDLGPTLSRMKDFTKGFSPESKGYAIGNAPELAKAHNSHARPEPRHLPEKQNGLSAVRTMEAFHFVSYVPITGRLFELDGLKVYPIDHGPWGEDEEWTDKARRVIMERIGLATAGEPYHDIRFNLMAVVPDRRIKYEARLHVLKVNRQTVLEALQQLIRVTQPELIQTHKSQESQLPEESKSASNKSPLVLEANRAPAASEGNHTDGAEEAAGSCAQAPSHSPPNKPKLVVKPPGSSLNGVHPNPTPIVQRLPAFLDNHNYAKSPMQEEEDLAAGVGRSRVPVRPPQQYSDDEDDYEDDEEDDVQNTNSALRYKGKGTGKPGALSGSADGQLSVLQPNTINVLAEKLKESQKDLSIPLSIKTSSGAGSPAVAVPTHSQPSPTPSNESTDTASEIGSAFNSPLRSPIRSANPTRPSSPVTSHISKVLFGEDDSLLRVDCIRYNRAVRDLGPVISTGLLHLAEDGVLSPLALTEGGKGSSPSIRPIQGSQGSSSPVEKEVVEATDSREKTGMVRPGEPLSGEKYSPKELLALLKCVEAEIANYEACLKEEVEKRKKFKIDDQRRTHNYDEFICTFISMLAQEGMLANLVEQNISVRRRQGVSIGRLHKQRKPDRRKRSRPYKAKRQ
# DAT uptake mod – human DAT dopamine uptake with cocaine, either direction. Q01959. LLC-PK1 hDAT cells, [14C]-dopamine uptake with cocaine IC80; actives deviate in either direction. B-score at 10 µM. hit rate 1.3% among 110,000. AID 449768;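 active means Z score or B-score, a plate-position-corrected score, falls beyond the plate's 99.7% confidence bounds, in either direction; inactive means both scores lie inside the 99.7% bounds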;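 further: scored against the spread of the other compound wells on the same plate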
# HEK293 NFkB inh – lowers PMA/ionomycin-induced NF-kB signal in HEK293 cells. HEK-293 NF-kB luciferase reporter, luminescence. inhibition, % at 3 µM. hit rate 0.21% among 62,000. AID 465;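 active means inhibition above the mean of all tested compounds plus 3 SD, cut at about 40% in these data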;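 further: 0% = stimulated DMSO wells and 100% = 10 µM reference inhibitor 5653914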
#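 Reagent: PMA plus ionomycin mix as NF-kB-activating stimulus. Assay system: NF-kB luciferase reporter HEK-293 cells. Technique: luminescence from luciferase substrate reagent. Incubation: 1 h compound pre-incubation, 16 h PMA/ionomycin at 37 °C. Benchmarks: DMSO only as uninhibited control, 10 µM reference inhibitor as full inhibition. Repeats: tested once.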
# D1 PAM confirm – confirmation of human D1 dopamine receptor allosteric modulators. shares compounds with D1 allo mod. HEK293 D1 CRE-luciferase, dopamine EC30 potentiation; active compounds read high. AID 642. luminescence at 10 µM. hit rate 88% among 2,200;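 active means luminescence in either of two replicates above the same-plate mean plus 3 SD of the low-dose dopamine control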
# D1 no dopamine – activates D1 CRE-luciferase signal without dopamine present; shares compounds with D1 allo mod; HEK293 D1 CRE-luciferase, luminescence, no dopamine; active compounds read high; luminescence at 10 µM; hit rate 0.8% among 1,900; AID 646; in the data active means luminescence above about 3900
# Isoprot counter – isoproterenol response counter-screen activity for D1 modulators; shares compounds with D1 allo mod; HEK293 D1 CRE-luciferase, isoproterenol EC30 counter-screen; calls only at 10 µM; hit rate 63% among 2,200;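 active means luminescence in either replicate above plate mean of wells with a partly effective reference agonist dose plus 3 SD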;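 further: isoproterenol raises cAMP through native beta-adrenoceptor Gs so signal bypasses D1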
# Active calls of the source: *; i = inactive; . = not tested or not shown; + = active, no number. The list is not random: actives were taken first. Their share in the collection is about 7.2%.
SMILES,M1 antagonist,D1 allo mod,M1 ag,BAP1 inh,DAT uptake mod,HEK293 NFkB inh,D1 PAM confirm,D1 no dopamine,Isoprot counter
CCOC(=O)c1ccc2nc(NC(=O)C(C)C)sc2c1,-1.3,5.4*,-0.63,i,0.55,-40,7532,1532,i
Clc1ccc(Cn2c(N=Cc3ccc4c(c3)OCO4)nc3ccccc32)cc1,.,.,.,i,.,.,.,.,.
CCOc1ccc(CC(=O)Nc2c(C(N)=O)oc3ccccc23)cc1OCC,0.36,4.5*,1,i,-1,15,7352*,1544,i
CCOC(=O)C1CSc2[nH]c(=O)sc2C1c1ccccc1 (centres undefined),0.63,8.2*,-1.2,i,-1,.,11512*,1668,+
COc1ccc(OC)c(NC(=O)COc2ccc(Cl)cc2)c1,.,.,.,i,.,.,.,.,.
COc1cc(NC(=O)c2nn3c(C(F)(F)F)cc(-c4ccccc4)nc3c2Br)cc([N+](=O)[O-])c1,.,.,.,i,.,.,.,.,.
COc1ccc(N2C(=O)C3CCCN3C2c2ccccc2)cc1Cl (centres undefined),0.42,2.8*,0.82,i,-0.52,14,5744*,1680,i
C1=Nc2c(NCc3ccccc3)ncnc2Oc2ccccc21,-0.11,8*,0.75,i,0.94,-20,10088*,1584,+
COc1ccc(-c2csc(Cc3nnc4n3CCCCC4)n2)cc1OC,0.039,20*,-0.43,i,-0.37,14,24836*,1564,+
CCC(=O)Nc1ccc2c(c1)OCCO2,.,.,.,.,0.78,.,.,.,.
CCC(=O)N1CCc2cc(S(=O)(=O)N3CCN(c4ccccn4)CC3)ccc21,-0.65,2.7*,-0.41,i,-1.6,12,13196*,1512,+
CCCc1ccc(OCCNC(=O)C(C)N2C(=O)c3ccccc3C2=O)cc1 (centres undefined),.,.,.,i,.,.,.,.,.
N#Cc1nc(-c2ccccc2F)oc1N1CCCC1,0.71,6.4*,0.082,.,-1.8,-4,11832*,1568,+
CCOC(=O)c1c(C)oc2cc(Br)c(O)c(Br)c12,0.37,7.9*,0.42,i,0.36,13,9840*,1808,i
COc1ccc(N(CC(=O)Nc2ccc(OC)c(Cl)c2)S(=O)(=O)c2c(C)noc2C)cc1,0.97,.,-0.88,i,-0.52,10,.,.,.
CCc1ccc(-c2cn3c4ccccc4nc3n2CCCCl)cc1,.,.,.,i,.,.,.,.,.
COc1ccc(OCc2nnc3n2N=C(c2ccc(OC)cc2)CS3)cc1,0.082,9.7*,1.3,i,2.2,9,13236*,.,+
c1ccc(-c2nc(N3CCCCC3)nc3ccccc23)cc1,.,.,.,.,0.72,.,.,.,.
COc1ccc(-c2cc(C(=O)NCc3cccnc3)no2)cc1OC,0.24,4.2*,0.47,i,0.16,13,9080*,.,i
COc1ccc(CCN(Cc2cc3cc(C)ccc3[nH]c2=O)C(=O)N2CCCC2)cc1OC,0.5,9.1*,1,i,0.77,15,13088*,1584,+
N#Cc1c(-c2ccccc2)cc(C2CC2)nc1N,0.13,25*,0.44,i,-0.0069,16,29052*,1688,+
Cc1ccc(C2C(C#N)=C(N)Oc3n[nH]c(-c4cccs4)c32)s1 (centres undefined),-0.49,4.6*,-0.13,i,0.37,9,13468*,1676,i
O=C(c1ccc(S(=O)(=O)N2CCOCC2)cc1)N1CCN(c2ccc(F)cc2)CC1,0.0071,3.3*,-0.15,i,-0.05,9,5476,1868,i
N#Cc1c(-c2ccco2)cc(-c2ccccn2)nc1N,.,6.5*,.,i,0.43,-9,12544*,1548,+
COc1ccccc1N(CC(=O)N1CCCCCC1)S(C)(=O)=O,0.2,-0.0036,-0.0043,.,-0.056,.,.,.,.
SMILES,M1 antagonist,D1 allo mod,M1 ag,BAP1 inh,DAT uptake mod,HEK293 NFkB inh,D1 PAM confirm,D1 no dopamine,Isoprot counter
O=c1c2ccccc2nc(-c2ccccc2)n1Cc1ccc(Cl)cc1,.,.,.,.,1,.,.,.,.
C=CCN1C(=O)CC(c2ccccc2)=Nc2ccccc21,.,.,.,i,.,.,.,.,.
COC(=O)c1ccc(COc2nc(C)cc(C)c2C#N)o1,-0.31,3.6*,0.0031,i,-0.2,13,11580*,1524,i
CCc1ccc(C2C(C#N)=C(N)SC(N)=C2C#N)s1,-0.86,7.3*,1.3,i,0.14,14,8708*,1568,+
COC(=O)c1ccc(CSc2ncnc3ccccc23)o1,0.54,4.5*,0.88,i,-1,14,9672*,.,+
Cc1cc(=O)oc(C)c1C(=O)NCCCN1CCN(c2ccc(F)cc2)CC1,-0.46,-2.1,0.7,i,0.16,16,.,.,.
CCOc1ccccc1C(=O)Nc1ccccn1,.,.,.,i,.,.,.,.,.
CCOc1cc(C2C(C(=O)OC)=C(C)NC3=C2C(=O)CC(c2ccc(OC)cc2)C3)cc(Br)c1O (centres undefined),.,.,.,i,.,.,.,.,.
CCc1nnc(NC(=O)CSc2nc3cccnc3n2C2CCCCC2)s1,1.3,6.2*,-0.51,i,0.87,-25,8624*,1648,+
COCCn1nnnc1C(c1ccc(OC)cc1)N1CCN(c2ccccc2F)CC1 (centres undefined),0.22,0.011,0.0027,i,-0.017,1,.,.,.
O=C(CSc1nnnn1Cc1ccccc1)c1ccccc1,0.96,4*,0.45,i,-1.4,3,5880*,1460,i
CCCc1nc2c(nnn2Cc2ccccc2)c(=O)[nH]1,-1.1,7.1*,0.057,i,-1.2,21,11892*,1408,+
Cc1ccc(CCNS(=O)(=O)c2cnc[nH]2)cc1,-0.2,3.2*,1,i,0.0069,2,6464*,1552,i
COc1ccccc1C1=Nn2c(nnc2C2CCCCC2)SC1,0.13,11*,0.3,i,0.75,12,20508*,1724,+
N#Cc1c(NC(=O)CSc2ncccn2)oc(-c2ccccc2)c1-c1ccccc1,.,.,.,.,-0.084,.,.,.,.
c1cc(-c2nc3ccccc3o2)nc(-c2nc3ccccc3o2)c1,0.33,-0.78,-0.38,i,.,21,.,.,.
Cc1c(-c2ccccc2)nc(N)c(C#N)c1-c1ccco1,-0.16,5*,0.091,.,-0.044,10,15044*,1636,i
Nc1[nH]nc2nc(N3CCOCC3)nc(-c3ccccc3)c12,0.46,9.8*,0.53,.,2,-6,13488*,.,+
COc1ccc(-c2noc(CN3CCN(c4ccccc4)CC3)n2)cc1,0.56,-0.32,-1,i,0.47,13,.,.,.

# High-throughput results from PubChem.
